This note sets out measurements from ChEMBL document CHEMBL4177709, “Design, synthesis and evaluation against Mycobacterium tuberculosis of azole piperazine derivatives as dicyclotyrosine (cYY) mimics” (Bioorg Med Chem, 2018).

≈ marks a conversion by molar mass, not a printed value. Calls of active or inactive are those of the source. The rule behind the calls is not given here.

The nature of experiment [1]: Binding affinity to Mycobacterium tuberculosis CYP121A1 by UV-visible spectrophotometric titration method. The method, boiled down: (§1)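 Purified CYP121A1 (3-4 μM) titrated at 28 °C in 100 mM KPi, 200 mM KCl, 0.004% Triton X-100, pH 7.85, with small aliquots of ligand from DMSO stocks. UV-visible spectra recorded 250-800 nm. Difference spectra give peak-minus-trough absorbance change, plotted against [ligand]. Kd obtained by hyperbolic or Hill fit, averaged over triplicate titrations.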

Experiment [2] deals with Mycobacterium tuberculosis. The experiment can be described thus: Antibacterial activity against Mycobacterium tuberculosis H37Rv after 7 days by resazurin microtiter assay. Format: functional. As to conditions: 168 h. Summed up:
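M. tuberculosis H37Rv grown at 37 °C in 7H9 with 10% OADC to mid-log (OD600 0.4-0.6), adjusted to McFarland no.1 and diluted 1:20. Compounds from DMSO stocks serially diluted in 7H9/OADC to final 0.39-100 µg/mL; rifampicin 0.004-1 µg/mL as control. After 7 days at 37 °C, 0.01% resazurin added; fluorescence (530/590 nm) read 24 h later.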

Experiment [3] has as its system Mycobacterium tuberculosis. The experiment can be described thus: Binding affinity to Mycobacterium tuberculosis CYP121A1 assessed as red shift in heme soret peak up to 250 uM by UV-visible spectrophotometric titration method. The method, boiled down: as §1
For experiment [4], the system named is Mycobacterium tuberculosis. The experiment can be described thus: Binding affinity to Mycobacterium tuberculosis CYP121A1 assessed as blue shift in heme soret peak up to 1750 uM by UV-visible spectrophotometric titration method. The method, boiled down: as §1
Experiment [5] has as its system Mycobacterium tuberculosis. Briefly: Binding affinity to Mycobacterium tuberculosis CYP121A1 assessed as red shift in heme soret peak up to 300 uM by UV-visible spectrophotometric titration method. Summed up: as §1
Experiment [6] relates to Mycobacterium tuberculosis. The experiment can be described thus: Binding affinity to Mycobacterium tuberculosis CYP121A1 assessed as red shift in heme soret peak up to 500 uM by UV-visible spectrophotometric titration method. Summed up: as §1

Turning to `c1ccc(CN2CCN(Cc3ccccc3)C(Cn3cncn3)C2)cc1` (stereo not given), the Kd in experiment [1] is 1830 µM. This compound also displayed an MIC90 in experiment [2] of over 100 µg/mL.

As to `COc1ccc(CN2CCN(Cc3ccc(OC)cc3)C(Cn3cncn3)C2)cc1` (stereo not given), binding in experiment [1] was characterised by a dissociation constant (Kd) of 1300 µM. For the same compound, the MIC90 in experiment [2] worked out at 100 µg/mL (≈ 245 µM).

As for `COc1cc(CN2CCN(Cc3cc(OC)cc(OC)c3)C(Cn3ccnc3)C2)cc(OC)c1` (stereo not given), the Kd in experiment [1] was 1440 µM. In experiment [2], the MIC90 was found to be 12.5 µg/mL (≈ 26.8 µM).

Turning to `c1ccc(CN2CCN(Cc3ccccc3)C(Cn3ccnc3)C2)cc1` (stereo not given), the MIC90 in experiment [2] turned out to be 50 µg/mL (≈ 144 µM).

Take `O=C1CN(CCCn2ccnc2)CCN1Cc1ccc(Cl)cc1`: the outcome in experiment [3] was Active. Also, the Kd in experiment [1] amounted to 81.3 µM. Further, in experiment [2], the MIC90 is over 100 µg/mL.

As to `O=C(Cn1cncn1)N1CCN(Cc2ccc(Cl)cc2Cl)CC1`, in experiment [4], the outcome was Active. In experiment [1], this compound registered a Kd of 417 µM. Also, the MIC90 in experiment [2] is over 100 µg/mL.

For the compound `O=C(Cn1cncn1)N1CCN(Cc2ccc(F)cc2)CC1`, binding in experiment [1] was put at a Kd of 960 µM. In experiment [2], this compound displayed an MIC90 of over 100 µg/mL.

Take `O=C1CN(CCCn2ccnc2)CCN1Cc1ccc(F)cc1`: the outcome in experiment [5] was Active. Also, in experiment [1], binding was characterised by a dissociation constant (Kd) of 226 µM. In experiment [2], this compound displayed an MIC90 of over 100 µg/mL.

In turn, `O=C(Cn1ccnc1)N1CCN(Cc2ccc(F)cc2)CC1` came in with a Kd in experiment [1] of 1140 µM. For the same compound, the MIC90 in experiment [2] is over 100 µg/mL.

The compound `O=C1CN(CCCn2ccnc2)CCN1Cc1ccc(Cl)cc1Cl` registered a Kd in experiment [1] of 967 µM. The compound also returned an MIC90 in experiment [2] of 100 µg/mL (≈ 272 µM).

For the compound `COc1ccc(CN2CCN(CCCn3ccnc3)CC2=O)cc1`, in experiment [6], the result was Active. The compound also registered an equilibrium dissociation constant (Kd) in experiment [1] of 309 µM. Moreover, in experiment [2], the MIC90 is over 100 µg/mL.

As usually defined, the Kd is the concentration at which binding is half-saturated. Low values mean tighter binding, high ones weaker binding. For orientation: MIC90 means an inhibitory concentration at the 90% level, which refers to growth in some studies and to a panel of isolates in others. A higher MIC90 goes with weaker potency.
